CaV13 FRET inh: Primary screen for inhibitors of IQ motif and Ca2+-dependent inactivation inhibitor domain binding in CACNA1D, Förster resonance energy transfer in living cells, … | HEK cells, CFP/YFP FRET ICDI-IQ, plate reader, 10 min; percent FRET-ratio fall versus neutral wells | inhibition, % at 12.3 µM | 340,000 tested, 0.098% active | AID 743397;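 active means mean replicate inhibition of at least 30% and at least 1% of replicates passing that level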
RAD52 inh: blocks human RAD52 DNA annealing; P43351; recombinant RAD52 DNA annealing, FRET fluorescence; inhibition, % at 18.7 µM; 360,000 tested, 0.46% active;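 active means every replicate showing at least 50% inhibition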
FN deposit inh: fibronectin deposition inhibition; AH1F fibroblasts, Alexa488-fibronectin deposition fluorescence, overnight; inhibition, % at 12.6 µM; 350,000 tested, 0.086% active; AID 743247;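 active means mean inhibition across replicates of 30% or more, regardless of how many single replicates reach that level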
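Assay system: AH1F fibroblast monolayer, labelled fibronectin deposition. Amount: 10000 cells per well. Also added: labelled fibronectin 24 nM. Compound: single-point pinned compound. Incubation: cell attachment 1 h, compound and FN exposure overnight. Detection: fluorescence after three HBSS washes, excitation 485 nm, emission 525 nm. Read-out: inhibition of fibronectin deposition signal.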
RAD54 inh: blocks human RAD54 Holliday junction branch migration; inhibition, % at 10.4 µM; FAM/BHQ fluorescence; 360,000 tested, 0.14% active;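 active means mean normalized replicate activity at least 40 and at least half of replicates scoring 40 or more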;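 further: inhibitors cause a drop in the FAM fluorescence signal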
Target sequence (Q92698 whole entry, looked up): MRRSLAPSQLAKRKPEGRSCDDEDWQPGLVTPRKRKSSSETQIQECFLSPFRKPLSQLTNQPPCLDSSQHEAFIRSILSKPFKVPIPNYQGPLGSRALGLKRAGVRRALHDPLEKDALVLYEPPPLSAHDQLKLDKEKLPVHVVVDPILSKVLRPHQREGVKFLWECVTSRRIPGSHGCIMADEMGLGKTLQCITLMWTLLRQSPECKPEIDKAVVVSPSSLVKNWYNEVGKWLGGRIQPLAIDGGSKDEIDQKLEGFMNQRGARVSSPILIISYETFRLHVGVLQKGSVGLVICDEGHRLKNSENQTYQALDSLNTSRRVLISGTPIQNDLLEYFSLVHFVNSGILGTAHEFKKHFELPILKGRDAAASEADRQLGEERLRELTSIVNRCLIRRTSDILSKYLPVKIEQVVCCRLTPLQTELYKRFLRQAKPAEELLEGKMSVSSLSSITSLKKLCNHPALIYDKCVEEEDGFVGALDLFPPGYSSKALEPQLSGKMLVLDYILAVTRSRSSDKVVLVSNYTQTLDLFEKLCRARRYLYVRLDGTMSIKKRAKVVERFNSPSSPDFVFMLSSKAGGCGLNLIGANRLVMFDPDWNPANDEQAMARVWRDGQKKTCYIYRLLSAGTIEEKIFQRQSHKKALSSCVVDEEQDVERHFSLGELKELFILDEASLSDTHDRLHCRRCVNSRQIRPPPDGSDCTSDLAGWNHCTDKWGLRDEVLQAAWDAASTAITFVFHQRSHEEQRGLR
Glyco luc inh: blocks N-linked glycosylation in D54 reporter cells; D54 ERlucT glycosylation luciferase reporter, 24 h; percent of 100 nM tunicamycin response; reporter increase, % at 12.5 µM; 360,000 tested, 0.23% active; AID 588692;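 active means mean luciferase reporter signal, scaled so untreated is 0 and the glycosylation-blocking control 100, at or above a set limit in every replicate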;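 further: luciferase carries N-glycosylation sites so blocking glycosylation raises the light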
A number is an active result; - = inactive; . = not tested or not shown; + = active, no number; ! = not active in a repeat. An excerpt weighted towards active compounds, which were near 0.7% of everything screened.

SMILES	CaV13 FRET inh	RAD52 inh	FN deposit inh	RAD54 inh	Glyco luc inh
O=C(/C=C/c1ccccc1)c1ccc(NC2=NCCCS2)cc1	-	-	-	-	-
COc1ccc(C#Cc2ccc([C@H]3[C@@H](CO)N4CCCCN(C(=O)Nc5ccccc5)C[C@@H]34)cc2)cc1	.	-	.	-	.
CCCC#Cc1ccc([C@H]2[C@@H](CO)N3CCCCN(CC4CC4)C[C@H]23)cc1	.	52.9	.	-	.
C[C@@H]1CN([C@H](C)CO)C(=O)c2cccc(NC(=O)Nc3ccc(F)cc3)c2O[C@H]1CN(C)C(=O)Nc1ccccc1	.	-	.	-	.
CCOc1ncccc1C(=O)Nc1cc2c(cc1Br)OCCO2	-	-	-	-	41.3
CCCCNC(=O)Nc1nc2ccc(CC)cc2s1	-	-	34	.	-
COc1cc(-c2nc(-c3ccccc3)c(-c3cccs3)[nH]2)cc(OC)c1OC	-	.	.	-	56.6
C[C@@H]1CCCCO[C@@H](CN(C)Cc2ccc(C(=O)Nc3ccccc3N)cc2)[C@@H](C)CN([C@H](C)CO)C(=O)c2cc(NS(=O)(=O)c3ccccc3)ccc2O1	.	-	-	.	.
COc1ccc(CN(C)C[C@@H]2OCCCC[C@@H](C)Oc3ccc(NS(=O)(=O)c4ccc(Cl)cc4)cc3C(=O)N([C@@H](C)CO)C[C@@H]2C)cc1	.	55.6	-	-	.
CN(C)CC#Cc1ccc([C@H]2[C@@H](CO)N3CCCCN(CC4CCOCC4)C[C@H]23)cc1	.	62.3	.	-	.
CC(=O)Nc1ccc2c(c1)CC(=O)N(C)C[C@@H](C)[C@@H](CN(C)C)O2	.	.	-	.	.
C[C@@H]1CCCCO[C@@H](CN(C)Cc2ccc(C(=O)O)cc2)[C@@H](C)CN([C@H](C)CO)C(=O)c2cc(NC(=O)c3ccncc3)ccc2O1	.	75.7	.	-	.
CCn1c(SCC(=O)Nc2cccc(NC(C)=O)c2)nc2c([nH]c3ccccc32)c1=O	-	-	-	-	-
Cn1c(=N)n(CC(=O)c2ccc(Br)s2)c2ccccc21	.	.	.	-	-
O=C(COc1ccc2ccc(=O)oc2c1)Nc1ccc(CCO)cc1	-	-	-	-	-
C/C=C/c1ccc([C@H]2[C@@H](CO)N(CCC(F)(F)F)C23CN(C(C)=O)C3)cc1	.	-	.	.	.
C[C@@H]1CN([C@@H](C)CO)C(=O)c2cc(NC(=O)Nc3ccc4c(c3)OCO4)ccc2O[C@H]1CN(C)C(=O)NC1CCCCC1	.	-	.	-	.
OC[C@H]1[C@H](c2ccc(/C=C/c3ccccc3)cc2)[C@@H]2CN(Cc3cccnc3)CCCCN12	.	-	.	-	.
C#CCOCCOCCOCCNc1nc(N2CCN(C(=O)CCCCCCCCCCNC(=O)[C@H](CO)n3cc(CCCSC)nn3)CC2)nc(N2CCN(C(=O)CCCCCCCCCCNC(=O)[C@H](CCCCN)n3cc(CCO)nn3)CC2)n1	-	54.7	-	-	-
CCN1CCCC1CNC(=O)c1cc2c(-c3ccc(Cl)cc3)nn(C)c2s1 (stereo not drawn)	.	.	.	51	-
COC(=O)C(CC#Cc1ccc2c(c1)[C@]1(C(=O)N2)[C@H](c2ccccc2OCCO)N2[C@H](c3ccccc3)[C@H](c3ccccc3)OC(=O)[C@H]2[C@@H]1C(=O)N1CCCCCCC1)C(=O)OC	.	-	.	-	.
CCCCNC(=O)Nc1nc2ccccc2s1	-	-	-	.	-
CCOC(=O)c1cc2c(=O)n3ccccc3nc2n(CCCOC)c1=NC(=O)c1ccncc1	152.6	-	-	.	-
CCOC(=O)N1CCC(NC(=O)CCCN2C(=O)CSc3ncccc32)CC1	.	.	.	-	-
CNC[C@@H]1OCCCC[C@H](C)Oc2ccc(NC(=O)Nc3ccc(C(F)(F)F)cc3)cc2C(=O)N([C@@H](C)CO)C[C@@H]1C	.	-	.	-	.
SMILES	CaV13 FRET inh	RAD52 inh	FN deposit inh	RAD54 inh	Glyco luc inh
COc1cccc(-c2ccc([C@H]3[C@@H](CO)N4CCCCN(CC5CCOCC5)C[C@@H]34)cc2)c1	.	56.2	.	-	.
Cn1nc(-c2ccc(Cl)cc2)c2cc(C(=O)N3CCN(c4ccccc4)CC3)sc21	48	-	-	-	-
COc1ccccc1C#Cc1ccc([C@H]2[C@H](CO)N3CCCCN(C(=O)C4CCCC4)C[C@@H]23)cc1	.	55.7	.	-	.
COc1ccc(-c2oc3ncnc(NCCCN4CCOCC4)c3c2-c2ccc(OC)cc2)cc1	-	.	active	-	-
C[C@H]1CN([C@@H](C)CO)C(=O)c2cc(NC(=O)CCCN(C)C)ccc2O[C@@H]1CN(C)Cc1ccccc1	.	-	.	-	.
CCN(CC)CCCNC(=O)C(C)n1nc(C)c2sc3ccccc3c2c1=O (stereo not drawn)	-	.	-	.	-
COc1ccc(C(=O)/C=C/c2ccc(OC(=O)c3cc(OC)c(OC)c(OC)c3)cc2)cc1	-	-	-	-	42.3
CCn1c(C)nc2cc(OC)ccc21	-	-	-	-	-
CCOC(=O)c1cc2c(=O)n3cccc(C)c3nc2n(CC(C)C)c1=NC(=O)c1ccco1	43.6	-	-	-	-
Fc1cccc(-c2ccc(C3[C@@H]4CN(Cc5cccnc5)C[C@H]3N4)cc2)c1 (stereo partly drawn)	.	55.2!	-	.	.
COc1cc(-c2nc(-c3ccccc3)c(-c3cccs3)[nH]2)cc(OC)c1O	-	.	.	-	-
CCOC(=O)c1cc2c(=O)n3ccccc3nc2n(C(C)C)c1=NC(=O)c1ccco1	+	-	-	.	-
CC(=O)c1cc2ccc(O)cc2oc1=O	33	-	-	-	-
CNC(C)C(=O)NC(C(=O)N1CCCC1C(=O)Nc1ccc2ncccc2c1)C(C)C (stereo not drawn)	-	-	-	-	-
O=C(NCC[C@H]1CC[C@H](NC(=O)c2cnccn2)[C@@H](CO)O1)Nc1ccc(Cl)cc1	.	-	.	-	.
Cc1c(C(=O)N/N=C/c2cccnc2)sc(N)c1C#N	-	-	-	-	40.5
CCCn1c(=N)c(S(=O)(=O)c2ccccc2)cc2c(=O)n3ccccc3nc21	129.5	-	-	.	-
C[C@@H]1CN([C@@H](C)CO)C(=O)c2cc(Br)cnc2O[C@H]1CN(C)Cc1ccccn1	.	-	.	-	.
Cc1cc(N2CCN(c3ccccc3)CC2)nc2ccccc12	-	-	-	-	-
COc1cc2ccccc2cc1C(=O)N(CCN(C)C)c1nc2ccc(C)cc2s1	-	-	-	-	-
COc1ccc(CN(C)C[C@@H]2OCCCC[C@H](C)Oc3ccc(NS(=O)(=O)c4ccc(F)cc4)cc3C(=O)N([C@H](C)CO)C[C@@H]2C)cc1	.	52.8	-	-	.
OC[C@H]1[C@H](c2ccc(/C=C/c3ccccc3)cc2)[C@@H]2CN(Cc3ccncc3)CCCCN12	.	53.8	.	-	.
C[C@@H]1CCCCO[C@@H](CN(C)Cc2ccccc2)[C@H](C)CN([C@@H](C)CO)C(=O)c2cc(NC(=O)Nc3ccc4c(c3)OCO4)ccc2O1	.	-	-	-	.

Assay outcomes (PubChem)
